Test results taken from ChEMBL document CHEMBL1123541, “Preparation and antitumor activity of 7-substituted 1,2-aziridinomitosenes” (J Med Chem, 1986).

Legend:
P388 [1] = experiment: Compound was tested for antitumor activity against P388 Murine leukemia in BDF1 female mice at a dose of 3.2 mg/kg per injection; format: functional, Mus musculus
How it was run: (§1)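 P388 ascites cells (10^6) implanted ip into BDF1 female mice. Aziridinomitosene given on day 1 only, six mice per dose; ten saline-treated mice on day 1 only as controls. Read-out is median survival time in days, %T/C = MST treated/MST control × 100, with 125 taken as significant. Mitomycin C run as a positive control at its optimal dose.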

P388 [2] = experiment: Compound was tested for antitumor activity against P388 Murine leukemia in BDF1 female mice at a dose of 1.6 mg/kg per injection (MST treated / MST control x 100); format: functional, Mus musculus; how it was run: as §1
Mus musculus [3] = experiment: Average weight change of BDF1 female mice at a dose of 1.6 mg/kg per injection; format: functional
How it was run: (§2)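 BDF1 female mice implanted ip with 10^6 ascites leukemia cells, then given the aziridinomitosene on day 1 only, six mice per dose. Average weight change is the weight difference between the treated and control groups.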

Mus musculus [4] = experiment: Average weight change of BDF1 female mice at a dose of 51.2 mg/kg per injection; format: functional; how it was run: as §2
Mus musculus [5] = experiment: Average weight change of BDF1 female mice at a dose of 25.6 mg/kg per injection; format: functional; how it was run: as §2
P388 [6] = experiment: (§3) Compound was tested for antitumor activity against P388 Murine leukemia in BDF1 female mice at a dose of 12.8 mg/kg per injection; format: functional, Mus musculus; how it was run: as §1
P388 [7] = experiment: Compound was tested for antitumor activity against P388 Murine leukemia in BDF1 female mice at a dose of 51.2 mg/kg per injection; format: functional, Mus musculus; how it was run: as §1
Mus musculus [8] = experiment: Average weight change of BDF1 female mice at a dose of 12.8 mg/kg per injection; format: functional; how it was run: as §2
[9] = Partition coefficient (logP); format: physicochemical; conditions: octanol/water
P388 [10] = experiment: Minimum effective dose determined against P-388 Murine leukemia in BDF1 female mice.; format: functional; conditions: Mus musculus, read-out: MED
Mus musculus [11] = experiment: Average weight change of BDF1 female mice at a dose of 6.4 mg/kg per injection; format: functional; how it was run: as §2
Mus musculus [12] = experiment: Average weight change of BDF1 female mice at a dose of 3.2 mg/kg per injection; format: functional; how it was run: as §2
P388 [13] = experiment: Compound was tested for antitumor activity against P388 Murine leukemia in BDF1 female mice at a dose of 6.4 mg/kg per injection; format: functional, Mus musculus; how it was run: as §1
P388 [14] = experiment: Compound was tested for antitumor activity against P388 Murine leukemia in BDF1 female mice at a dose of 25.6 mg/kg per injection; format: functional, Mus musculus; how it was run: as §1
P388 [15] = experiment: as §3; format: functional, Mus musculus; set-up: unit not given here; how it was run: as §1
P388 [16] = experiment: Compound was tested for antitumor activity against P388 Murine leukemia in BDF1 female mice at a dose of 3.2 mg/kg per injection (MST treated / MST control x 100); format: functional, Mus musculus; how it was run: as §1
P388 [17] = experiment: Compound was tested for antitumor activity against P388 Murine leukemia in BDF1 female mice at a dose of 1.6 mg/kg per injection; format: functional, Mus musculus; how it was run: as §1
P388 [18] = experiment: Compound was tested for antitumor activity against P388 Murine leukemia in BDF1 female mice at a dose of 1.6 mg/kg per injection given as MST treated / MST control x 100; format: functional, Mus musculus; how it was run: as §1
P388 [19] = experiment: Compound was tested for antitumor activity against P388 Murine leukemia in BDF1 female mice at a dose of 8 mg/kg per injection; format: functional, Mus musculus; how it was run: as §1
Mus musculus [20] = experiment: Average weight change of BDF1 female mice at a dose of 16 mg/kg per injection; format: functional; how it was run: as §2
L1210 [21] = experiment: Compound was tested for antitumor activity against L-1210 Murine leukemia in BDF1 female mice at dose of 40 mg/kg inj; format: functional, Mus musculus
How it was run: (§4)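 L-1210 run per NCI protocol. 10^6 ascites cells implanted ip into BDF1 female mice. Aziridinomitosene given on day 1 only, six mice per dose, with a control group of 36 mice. Median survival time in days is recorded, and %T/C = MST treated/MST control × 100, with 125 taken as significant.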

P388 [22] = experiment: Compound was tested for antitumor activity against P388 Murine leukemia in BDF1 female mice at a dose of 16 mg/kg per injection; format: functional, Mus musculus; how it was run: as §1
Mus musculus [23] = experiment: Average weight change of BDF1 female mice at a dose of 8 mg/kg per injection; format: functional; how it was run: as §2
Mus musculus [24] = experiment: Average weight change of BDF1 female mice at a dose of 32 mg/kg per injection; format: functional; how it was run: as §2
L1210 [25] = experiment: Compound was tested for antitumor activity against L-1210 Murine leukemia in BDF1 female mice at dose of 20 mg/kg inj; format: functional, Mus musculus; how it was run: as §4
Mus musculus [26] = experiment: Average weight change of BDF1 female mice at a dose of 64 mg/kg per injection; format: functional; how it was run: as §2
P388 [27] = experiment: Compound was tested for antitumor activity against P388 Murine leukemia in BDF1 female mice at a dose of 32 mg/kg per injection; format: functional, Mus musculus; how it was run: as §1
P388 [28] = experiment: Compound was tested for antitumor activity against P388 Murine leukemia in BDF1 female mice at a dose of 64 mg/kg per injection; format: functional, Mus musculus; how it was run: as §1
Mus musculus [29] = experiment: Average weight change of BDF1 female mice at a dose of 24 mg/kg per injection; format: functional; how it was run: as §2
L1210 [30] = experiment: Compound was tested for antitumor activity against L-1210 Murine leukemia in BDF1 female mice at a dose of 24 mg/kg per injection; format: functional, Mus musculus; how it was run: as §4
L1210 [31] = experiment: Compound was tested for antitumor activity against L-1210 Murine leukemia in BDF1 female mice at a dose of 12 mg/kg per injection; format: functional, Mus musculus; how it was run: as §4
P388 [32] = experiment: Compound was tested for antitumor activity against P388 Murine leukemia in BDF1 female mice at a dose of 51.2 mg/kg per injection (MST treated / MST control x 100); format: functional, Mus musculus; how it was run: as §1
L1210 [33] = experiment: Compound was tested for antitumor activity against L-1210 Murine leukemia in BDF1 female mice at a dose of 6 mg/kg per injection; format: functional, Mus musculus; how it was run: as §4
Mus musculus [34] = experiment: Average weight change of BDF1 female mice at a dose of 6 mg/kg per injection; format: functional; how it was run: as §2
Mus musculus [35] = experiment: Average weight change of BDF1 female mice at a dose of 12 mg/kg per injection; format: functional; how it was run: as §2
Mus musculus [36] = experiment: Average weight change of BDF1 female mice at a dose of 48 mg/kg per injection; format: functional; how it was run: as §2
P388 [37] = experiment: Compound was tested for antitumor activity against P388 Murine leukemia in BDF1 female mice at a dose of 25.6 mg/kg per injection (MST treated / MST control x 100); format: functional, Mus musculus; how it was run: as §1
L1210 [38] = experiment: Compound was tested for antitumor activity against L-1210 Murine leukemia in BDF1 female mice at a dose of 48 mg/kg per injection; format: functional, Mus musculus; how it was run: as §4
Mus musculus [39] = experiment: Average weight change of BDF1 female mice at a dose of 0.8 mg/kg per injection; format: functional; how it was run: as §2
P388 [40] = experiment: Compound was tested for antitumor activity against P388 Murine leukemia in BDF1 female mice at a dose of 0.8 mg/kg per injection; format: functional, Mus musculus; how it was run: as §1

## CC1=C(N2CC2C)C(=O)c2c(COC(N)=O)c3n(c2C1=O)CC1NC31 (configuration not stated)
P388 [1]
  MST: 138 days
P388 [2]
  T/C: 125%
Mus musculus [3]
  Weight change: 0 g
Mus musculus [4]
  Weight change: -1.3 g
Mus musculus [5]
  Weight change: -1 g
P388 [6]
  MST: 156 days
P388 [7]
  MST: 219 days
Mus musculus [8]
  Weight change: -0.5 g
[9]
  logP: 0.82
P388 [10]
  minimal effective dose: 1.6 mg/kg
Mus musculus [11]
  Weight change: -0.4 g
Mus musculus [12]
  Weight change: 0 g
P388 [13]
  MST: 144 %T/C
P388 [14]
  MST: 181 % T/C

## CC1=C(N2CC2)C(=O)c2c(COC(N)=O)c3n(c2C1=O)CC1C3N1C (configuration not stated)
Mus musculus [3]
  Weight change: -1.3 g
Mus musculus [4]
  Weight change: -2.5 g
Mus musculus [5]
  Weight change: -2.2 g
P388 [15]
  MST: 172
P388 [7]
  MST: 139 days
Mus musculus [8]
  Weight change: -1.9 g
[9]
  logP: 0.71
P388 [16]
  T/C: 117%
P388 [10]
  minimal effective dose: 1.6 mg/kg
P388 [17]
  MST: 122 days
Mus musculus [11]
  Weight change: -1.1 g
Mus musculus [12]
  Weight change: 0 g
P388 [13]
  MST: 172 %T/C
P388 [14]
  MST: 239 % T/C

## COC1=C(C)C(=O)c2c(c(COC(N)=O)c3n2CC2NC32)C1=O (configuration not stated)
Mus musculus [5]
  Weight change: -0.4 g
P388 [15]
  MST: 139
Mus musculus [8]
  Weight change: -0.8 g
[9]
  logP: 0.87
P388 [16]
  T/C: 122%
P388 [10]
  minimal effective dose: 12.8 mg/kg
Mus musculus [11]
  Weight change: 0 g
Mus musculus [12]
  Weight change: -0.4 g
P388 [13]
  MST: 122 %T/C
P388 [14]
  MST: 167 % T/C

## CC1=C(N)C(=O)c2c(COC(N)=O)c3n(c2C1=O)CC1C3N1C (configuration not stated)
Mus musculus [5]
  Weight change: -0.1 g
P388 [6]
  MST: 100 days
Mus musculus [8]
  Weight change: -0.4 g
P388 [14]
  MST: 100 % T/C
P388 [18]
  T/C: 211%

## C#CCNC1=C(C)C(=O)c2c(c(COC(N)=O)c3n2CC2NC32)C1=O (configuration not stated)
P388 [19]
  MST: 122 days
Mus musculus [20]
  Weight change: -0.3 g
L1210 [21]
  T/C: 140%
  Weight change: -2.8 g
P388 [22]
  MST: 128 days
[9]
  logP: 1.21
P388 [10]
  minimal effective dose: 16 mg/kg
Mus musculus [23]
  Weight change: -0.2 g
Mus musculus [24]
  Weight change: 0 g
L1210 [25]
  T/C: 122%
  Weight change: -1.8 g
Mus musculus [26]
  Weight change: -0.9 g
P388 [27]
  MST: 144 days
P388 [28]
  MST: 172 days

## CC1=C(N2CC2)C(=O)c2c(COC(N)=O)c3n(c2C1=O)CC1NC31 (configuration not stated)
Mus musculus [29]
  Weight change: -2.6 g
Mus musculus [3]
  Weight change: 1 g
L1210 [30]
  MST: 120 days
Mus musculus [5]
  Weight change: -0.4 g
L1210 [31]
  % T/C: 122%
P388 [15]
  MST: 172
P388 [32]
  T/C: 206%
L1210 [33]
  % T/C: 118%
Mus musculus [8]
  Weight change: 0.9 g
Mus musculus [34]
  Weight change: -0.4 g
[9]
  logP: 0.3
Mus musculus [35]
  Weight change: -1.3 g
P388 [16]
  T/C: 144%
P388 [10]
  minimal effective dose: 1.6 mg/kg
Mus musculus [36]
  Weight change: -4.2 g
P388 [37]
  T/C: 189%
L1210 [38]
  MST: 131 days
Mus musculus [12]
  Weight change: 1 g
Mus musculus [39]
  Weight change: 0.9 g
P388 [40]
  MST: 111 days
